Legend:
[1] = system: neuroendocrine tumors (NETs); conditions: NETTER-1 trial; cited from earlier work
[2] = In vitro stability of [^225Ac]Ac-DOTATATE in saline; type: physicochemical; conditions: 37 °C, up to 5 h, n=3, slight decrease in stability after 5 h
[3] = In vivo stability in patients' blood and urine samples; conditions: RP-HPLC
How it was run: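 Samples came from the first 3 patients: blood at 0-10 min and urine up to 3 h post-injection. Blood was precipitated with acetonitrile (1:1) and centrifuged for 5 min at 14,680 rpm, and the supernatant was diluted 1:1 with water. Urine was diluted with water, filtered and analysed immediately. Both went to RP-HPLC, and fractions were gamma-counted (440 keV, [213Bi]) at least 20 h later and plotted by tube number.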

[4] = Excretion from the kidneys after injection; type: in vivo; conditions: 24 h after injection, 9 patients, mean ± SD, relative to injected activity
How it was run: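 Patients received 100-120 kBq/kg of the test radioligand as a slow intravenous injection over 5 min, with arginine/lysine kidney protection. The amount excreted in urine was quantified against standard samples prepared at the time of injection. The excretion rate was expressed relative to injected activity and reported as mean ± standard deviation.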

[5] = Toxicity and side effects according to CTCAE v5.0; type: in vivo, patients
How it was run: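 Patients were treated as inpatients with amino-acid renal protection and ondansetron premedication. Vital signs were recorded every 60 min for 5 h, and complaints were tracked for 24 h. Adverse events were graded by CTCAE v5.0 three months after each cycle. Haematological, renal and liver values before versus after the last cycle were compared by Wilcoxon rank sum test and reported as mean ± standard deviation, with p<0.05 taken as significant.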

[6] = [^68Ga]Ga-DOTATATE uptake of parotid glands; type: in vivo, patients; conditions: [^68Ga]Ga-DOTATATE PET/CT
How it was run: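 Parotid SUVmax was read on [68Ga]Ga-DOTATATE PET/CT at baseline and after cycles of treatment. Pre/post values were compared by Wilcoxon rank sum test and reported as mean ± standard deviation, with p<0.05 taken as significant.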

[7] = system: metastatic neuroendocrine tumors (NETs); experiment: Response evaluation by [^68Ga]Ga-DOTATATE PET/CT and RECIST 1.1; type: in vivo, patients; conditions: [^68Ga]Ga-DOTATATE PET/CT three months after treatment, n=9 evaluated
How it was run: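 Treatment was 100-120 kBq/kg given intravenously over 5 min. Response was read on [68Ga]Ga-DOTATATE PET/contrast-enhanced CT within 4 weeks before and 12-16 weeks after treatment, repeated 12-18 weeks after each cycle until progression or death, and scored by RECIST 1.1 on the ceCT. PFS ran from the first administration and was estimated by Kaplan-Meier. Response comparisons used chi-square, with p<0.05 taken as significant.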

NET = conditions: recent study of the same group; cited from earlier work
[8] = CTCAE v5.0, 8 patients analysed, n=1 (grade 2, after 3 cycles)

| Substance | estimated median progression-free survival (PFS) [1] | RP-HPLC profile of saline incubation samples [2] | time stable in vivo (urine and blood samples) ([3]; first 3 patients, blood 0-10 min, urine up to 3 h after injection) | time remained stable in urine ([3]; patient urine samples up to 3 h after injection) | mean excretion rate from the kidneys [4] | hematotoxicity rate [5, 8] | nephrotoxicity rate [5, 8] | grade 3-4 toxicities ([5]; CTCAE v5.0, mean activity 8.2±0.6 MBq per cycle, 1-3 cycles) | lymphocyte count ([5]; all patients, p<0.05) | acute side effects during the injection ([5]; nausea or vomiting, slow injection over 5 min, 100-120 kBq/kg) | xerostomia ([5]; patient complaints) | mean parotid SUVmax after two cycles ([6]; n=6, baseline 2.98±0.96, p=0.73) | mean parotid SUVmax after the first cycle ([6]; n=9, baseline 2.98±0.96, p=0.93) | progressive disease ([7]; n=1) | partial response (PR) ([7]; n=4) | disease control rate (NET) |
| --- | --- | --- | --- | --- | --- | --- | --- | --- | --- | --- | --- | --- | --- | --- | --- | --- |
| [^177Lu]Lu-DOTATATE | 40 months | – | – | – | – | – | – | – | – | – | – | – | – | – | – | – |
| [^225Ac]Ac-DOTATATE | – | single radioactivity peak | ≥ 3 h | up to 3 h | 56±9.7% | 12.5% | 12.5% | No grade 3-4 toxicities | transient decrease | did not observe any acute side effects | did not complain of xerostomia | 2.48±0.59 | 2.07±0.93 | 11% | 44.4% | 79.8% |
